Results from ChEMBL document CHEMBL3244264, “Anticandidal activity of 5-fluorocytosine-peptide conjugates” (J Med Chem, 1979).
Values after ≈ are worked out from the molar mass of the structure shown. Starred links: 1 amine or outer side, 2 acyl side, 3 side chain; linkers in the order of their positions; H or OH if unused. Residues, ends and D or L forms follow the SMILES beside them. *: point of attachment. Suc = O=C(CCC(=O)[*:2])[*:1]; OBn = c1ccc(CO*)cc1

Tests used:
[1] = Chemical stability of the compound in solutions of organism-free yeast nitrogen base assessed as half life at 50 uM at 37 degC by UV absorbance analysis; type: physicochemical; details: organism-free yeast nitrogen base solution
How it was run: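 Organism-free yeast nitrogen base (0.67%) with 3% dextrose, pH 7.2 (KOH), held at 37 °C in thermostatted cells. Compound in Me2SO added to a final concentration of ca. 5×10^-5 M. Hydrolysis followed as the fall in absorbance at 305 nm over time, first-order fit. Slower compounds (t1/2 > 5 h) were incubated separately and aliquots read at intervals.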

Candida albicans [2] = test: Antiyeast activity against Candida albicans WD 18-4 assessed as total inhibition of fungal growth after 24 to 48 hrs by microdilution-colorimetric method; type: functional
How it was run: (§1)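 Microdilution in yeast nitrogen base (0.67%) with 3% dextrose and 0.004% bromothymol blue, pH 7.2, filter-sterilized; twofold serial dilutions 1.28 mg/mL to 0.04 μg/mL. Overnight culture resuspended to about 2×10^6 cells/mL, 50-μL drop per well; organism-free and drug-free control wells. 48 h at 37 °C, read at 24 and 48 h. MIC is the lowest concentration with no blue-to-yellow/light green change; values normalized to molar equivalents of 5-FC.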

Candida albicans [3] = test: Antiyeast activity against Candida albicans clinical isolate 1-V assessed as total inhibition of fungal growth after 24 to 48 hrs by microdilution-colorimetric method; type: functional; how it was run: as §1
Saccharomyces cerevisiae = test: Antiyeast activity against Saccharomyces cerevisiae 9763 assessed as total inhibition of fungal growth after 24 to 48 hrs by microdilution-colorimetric method; type: functional; how it was run: as §1
Pichia kudriavzevii = test: Antiyeast activity against Candida krusei 1-T assessed as total inhibition of fungal growth after 24 to 48 hrs by microdilution-colorimetric method; type: functional; how it was run: as §1

## CC(C)C[C@H](NC(=O)[C@H](C)NC(=O)CCC(=O)Nc1nc(=O)[nH]cc1F)C(=O)OCc1ccccc1
[1]
  half-life at 50 µM: 1.1 h
Candida albicans [2]
  MIC: 5 µg/mL (≈ 9.93 µM)
Candida albicans [3]
  MIC: 0.62 µg/mL (≈ 1.23 µM)
Saccharomyces cerevisiae
  MIC: 0.31 µg/mL (≈ 0.616 µM)
Pichia kudriavzevii
  MIC: 20 µg/mL (≈ 39.7 µM)

## CC(C)C[C@H](NC(=O)CCC(=O)Nc1nc(=O)[nH]cc1F)C(=O)N[C@@H](CC(C)C)C(=O)OCc1ccccc1
Candida albicans [2]
  MIC: 2.5 µg/mL (≈ 4.58 µM)
Candida albicans [3]
  MIC: 0.62 µg/mL (≈ 1.14 µM)
Saccharomyces cerevisiae
  MIC: 0.31 µg/mL (≈ 0.568 µM)
Pichia kudriavzevii
  MIC: 20 µg/mL (≈ 36.7 µM)

## O=C(CCC(=O)Nc1nc(=O)[nH]cc1F)NCC(=O)NCC(=O)OCc1ccccc1
[1]
  half-life at 50 µM: 0.3 h
Candida albicans [2]
  MIC: 5 µg/mL (≈ 11.5 µM)
Candida albicans [3]
  MIC: 0.62 µg/mL (≈ 1.43 µM)
Saccharomyces cerevisiae
  MIC: 0.62 µg/mL (≈ 1.43 µM)
Pichia kudriavzevii
  MIC: 20 µg/mL (≈ 46.1 µM)

## CC(C)C[C@H](NC(=O)[C@H](C)NC(=O)CCC(=O)Nc1nc(=O)[nH]cc1F)C(=O)O
[1]
  half-life at 50 µM: 1.7 h
Candida albicans [2]
  MIC: 5 µg/mL (≈ 12.1 µM)
Candida albicans [3]
  MIC: 0.31 µg/mL (≈ 0.75 µM)
Saccharomyces cerevisiae
  MIC: 0.31 µg/mL (≈ 0.75 µM)
Pichia kudriavzevii
  MIC: 10 µg/mL (≈ 24.2 µM)

## CC(C)C[C@H](NC(=O)[C@H](CC(C)C)NC(=O)CCC(=O)Nc1nc(=O)[nH]cc1F)C(=O)O
[1]
  half-life at 50 µM: 2.9 h
Candida albicans [2]
  MIC: 5 µg/mL (≈ 11 µM)
Candida albicans [3]
  MIC: 0.31 µg/mL (≈ 0.681 µM)
Saccharomyces cerevisiae
  MIC: 0.31 µg/mL (≈ 0.681 µM)
Pichia kudriavzevii
  MIC: 10 µg/mL (≈ 22 µM)

## CC(C)C[C@H](NC(=O)CCC(=O)O)C(=O)N[C@@H](CC(C)C)C(=O)OCc1ccccc1
Candida albicans [2]
  MIC: > 20 µg/mL
Candida albicans [3]
  MIC: 80 µg/mL (≈ 184 µM)
Saccharomyces cerevisiae
  MIC: 80 µg/mL (≈ 184 µM)
Pichia kudriavzevii
  MIC: 320 µg/mL (≈ 736 µM)

## CC(=O)Nc1nc(O)ncc1F
[1]
  half-life at 50 µM: 17.6 h
Candida albicans [2]
  MIC: 5 µg/mL (≈ 29.2 µM)
Candida albicans [3]
  MIC: 2.5 µg/mL (≈ 14.6 µM)
Saccharomyces cerevisiae
  MIC: 0.31 µg/mL (≈ 1.81 µM)
Pichia kudriavzevii
  MIC: 40 µg/mL (≈ 234 µM)

## CC(C)(C)OC(=O)N[C@@H](CCC(=O)Nc1nc(=O)[nH]cc1F)C(=O)OCc1ccccc1
[1]
  half-life at 50 µM: 10 h
Candida albicans [2]
  MIC: 2.5 µg/mL (≈ 5.57 µM)
Candida albicans [3]
  MIC: 2.5 µg/mL (≈ 5.57 µM)
Saccharomyces cerevisiae
  MIC: 1.25 µg/mL (≈ 2.79 µM)
Pichia kudriavzevii
  MIC: 20 µg/mL (≈ 44.6 µM)

## C[C@H](NC(=O)OC(C)(C)C)C(=O)NCC(=O)Nc1nc(=O)[nH]cc1F
[1]
  half-life at 50 µM: 2.3 h
Candida albicans [2]
  MIC: 1.25 µg/mL (≈ 3.5 µM)
Candida albicans [3]
  MIC: 0.62 µg/mL (≈ 1.74 µM)
Saccharomyces cerevisiae
  MIC: 0.62 µg/mL (≈ 1.74 µM)
Pichia kudriavzevii
  MIC: 20 µg/mL (≈ 56 µM)

## O=C(CNC(=O)OCc1ccccc1)Nc1nc(=O)[nH]cc1F
Candida albicans [2]
  MIC: 2.5 µg/mL (≈ 7.81 µM)
Candida albicans [3]
  MIC: 0.62 µg/mL (≈ 1.94 µM)
Saccharomyces cerevisiae
  MIC: 0.31 µg/mL (≈ 0.968 µM)
Pichia kudriavzevii
  MIC: 10 µg/mL (≈ 31.2 µM)

## CC(C)C[C@H](NC(=O)[C@H](C)NC(=O)CCC(=O)O)C(=O)OCc1ccccc1 (Suc-Ala-Leu-OBn)
Candida albicans [2]
  MIC: > 20 µg/mL
Candida albicans [3]
  MIC: 80 µg/mL (≈ 204 µM)
Saccharomyces cerevisiae
  MIC: 160 µg/mL (≈ 408 µM)
Pichia kudriavzevii
  MIC: 320 µg/mL (≈ 815 µM)

## O=C(O)CCC(=O)NCC(=O)NCC(=O)OCc1ccccc1 (Suc-Gly-Gly-OBn)
Candida albicans [2]
  MIC: > 20 µg/mL
Candida albicans [3]
  MIC: 320 µg/mL (≈ 993 µM)
Saccharomyces cerevisiae
  MIC: 320 µg/mL (≈ 993 µM)
Pichia kudriavzevii
  MIC: 320 µg/mL (≈ 993 µM)

## Nc1nc(=O)[nH]cc1F [FLUCYTOSINE]
Candida albicans [2]
  MIC: 5 µg/mL (≈ 38.7 µM)
Candida albicans [3]
  MIC: 0.31 µg/mL (≈ 2.4 µM)
Saccharomyces cerevisiae
  MIC: 0.31 µg/mL (≈ 2.4 µM)
Pichia kudriavzevii
  MIC: 5 µg/mL (≈ 38.7 µM)

## O=c1[nH]cc(F)c(=O)[nH]1 [FLUOROURACIL]
Candida albicans [2]
  MIC: > 20 µg/mL
Candida albicans [3]
  MIC: 2.5 µg/mL (≈ 19.2 µM)
Saccharomyces cerevisiae
  MIC: 1.25 µg/mL (≈ 9.61 µM)
Pichia kudriavzevii
  MIC: 2.5 µg/mL (≈ 19.2 µM)

## O=C(O)CCC(=O)O [SUCCINIC ACID]
Candida albicans [2]
  MIC: > 20 µg/mL
Candida albicans [3]
  MIC: 320 µg/mL (≈ 2710 µM)
Saccharomyces cerevisiae
  MIC: 640 µg/mL (≈ 5420 µM)
Pichia kudriavzevii
  MIC: 320 µg/mL (≈ 2710 µM)
